In ChEMBL document CHEMBL2346606, “Inhibitors of the TAM subfamily of tyrosine kinases: synthesis and biological evaluation” (Eur J Med Chem, 2013):

Legend:
MCF7 = assay: Growth inhibition of human MCF7 cells at 10 uM after 72 hrs by […] assay relative to control; type: functional; settings: MCF7, 72 h, read-out: GI
Procedure, shortened: (§1)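 HT29, MCF7 and PC-3 cells were grown in RPMI, plated, and treated 24 h later with compound in DMSO at 10^-5 M (DMSO controls, 1% final). After 72 h exposure, MTS reagent was added for 3 h at 37 °C and absorbance read at 490 nm. Proliferation inhibition = [1 − OD treated/OD control] × 100, triplicate experiments.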

HT-29 = assay: Growth inhibition of human HT-29 cells at 10 uM after 72 hrs by […] assay relative to control; type: functional; settings: HT-29, 72 h, read-out: GI; procedure, shortened: as §1
[1] = Growth inhibition of African green monkey Vero cells at 10 uM after 72 hrs by […] assay relative to control; type: cell-based; settings: chlorocebus sabaeus, read-out: GI
Procedure, shortened: (§2)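 KB and Vero cells were grown in D-MEM with 10% FCS and antibiotics under 5% CO2, plated, then dosed 24 h later at 10^-5 M from DMSO (controls 1% DMSO). After 72 h, MTS was added for 3 h at 37 °C and A490 read. Inhibition = (1 − OD treated/OD control) × 100, in triplicate.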

KB = assay: Growth inhibition of human KB cells at 10 uM after 72 hrs by […] relative to control; type: functional; settings: read-out: GI; procedure, shortened: as §2
PC-3 = assay: Growth inhibition of human PC3 cells at 10 uM after 72 hrs by […] assay relative to control; type: functional; settings: PC-3, 72 h, read-out: GI; procedure, shortened: as §1

O=C(Nc1ccc(Nc2ncnc3[nH]cnc23)cc1)c1ccccc1F
< 10%: inhibition of growth at 10 µM (MCF7) | inhibition of growth at 10 µM (HT-29) | inhibition at 72 h, 10 µM [1] | inhibition of growth at 10 µM (KB) | inhibition of growth at 10 µM (PC-3)

O=C(Nc1cccc(-c2ncnc3[nH]cnc23)c1)c1ccccc1F
< 10%: inhibition of growth at 10 µM (MCF7) | inhibition of growth at 10 µM (HT-29) | inhibition at 72 h, 10 µM [1] | inhibition of growth at 10 µM (KB) | inhibition of growth at 10 µM (PC-3)

O=C(Nc1cccc(-c2nc3c(Nc4cccc(C(F)(F)F)c4)ncnc3[nH]2)c1)c1ccccc1F
< 10%: inhibition of growth at 10 µM (MCF7) | inhibition of growth at 10 µM (HT-29) | inhibition at 72 h, 10 µM [1] | inhibition of growth at 10 µM (KB) | inhibition of growth at 10 µM (PC-3)

O=C(Nc1cccc(-c2ncnc3[nH]cnc23)c1)c1cccn(-c2cccc(C(F)(F)F)c2)c1=O
< 10%: inhibition of growth at 10 µM (MCF7) | inhibition of growth at 10 µM (HT-29) | inhibition at 72 h, 10 µM [1] | inhibition of growth at 10 µM (KB) | inhibition of growth at 10 µM (PC-3)

COc1ncccc1C(=O)Nc1cccc(-c2nc3c(Nc4ccc(F)cc4)ncnc3[nH]2)c1
< 10%: inhibition of growth at 10 µM (MCF7) | inhibition of growth at 10 µM (HT-29) | inhibition at 72 h, 10 µM [1] | inhibition of growth at 10 µM (KB) | inhibition of growth at 10 µM (PC-3)

O=C(Nc1ccc(Nc2ncnc3[nH]cnc23)c(F)c1)c1cccn(-c2cccc(F)c2)c1=O
< 10%: inhibition of growth at 10 µM (MCF7) | inhibition of growth at 10 µM (HT-29) | inhibition at 72 h, 10 µM [1] | inhibition of growth at 10 µM (KB) | inhibition of growth at 10 µM (PC-3)

COc1ccccc1C(=O)Nc1ccc(Nc2ncnc3[nH]cnc23)c(F)c1
< 10%: inhibition of growth at 10 µM (MCF7) | inhibition of growth at 10 µM (HT-29) | inhibition at 72 h, 10 µM [1] | inhibition of growth at 10 µM (KB) | inhibition of growth at 10 µM (PC-3)

O=C(Nc1cccc(-c2ncnc3[nH]cnc23)c1)c1cccn(-c2ccc(C(F)(F)F)cc2)c1=O
< 10%: inhibition of growth at 10 µM (MCF7) | inhibition of growth at 10 µM (HT-29) | inhibition at 72 h, 10 µM [1] | inhibition of growth at 10 µM (KB) | inhibition of growth at 10 µM (PC-3)

O=C(Nc1ccc(Nc2ncnc3[nH]cnc23)cc1)c1cccn(-c2cccc(C(F)(F)F)c2)c1=O
< 10%: inhibition of growth at 10 µM (MCF7) | inhibition of growth at 10 µM (HT-29) | inhibition at 72 h, 10 µM [1] | inhibition of growth at 10 µM (KB) | inhibition of growth at 10 µM (PC-3)

COc1ccccc1C(=O)Nc1cccc(-c2nc3c(Nc4ccc(F)cc4)ncnc3[nH]2)c1
< 10%: inhibition of growth at 10 µM (MCF7) | inhibition of growth at 10 µM (HT-29) | inhibition at 72 h, 10 µM [1] | inhibition of growth at 10 µM (KB) | inhibition of growth at 10 µM (PC-3)

O=C(Nc1cccc(-c2nc3c(Nc4ccc(F)cc4)ncnc3[nH]2)c1)c1ccccc1F
< 10%: inhibition of growth at 10 µM (MCF7) | inhibition of growth at 10 µM (HT-29) | inhibition at 72 h, 10 µM [1] | inhibition of growth at 10 µM (KB) | inhibition of growth at 10 µM (PC-3)

O=C(Nc1cccc(-c2ncnc3[nH]cnc23)c1)c1cccn(-c2cccc(F)c2)c1=O
< 10%: inhibition of growth at 10 µM (MCF7) | inhibition of growth at 10 µM (HT-29) | inhibition at 72 h, 10 µM [1] | inhibition of growth at 10 µM (KB) | inhibition of growth at 10 µM (PC-3)

COc1ncccc1C(=O)Nc1ccc(Nc2ncnc3[nH]cnc23)cc1
< 10%: inhibition of growth at 10 µM (MCF7) | inhibition of growth at 10 µM (HT-29) | inhibition at 72 h, 10 µM [1] | inhibition of growth at 10 µM (KB) | inhibition of growth at 10 µM (PC-3)

COc1ccccc1C(=O)Nc1cccc(-c2nc3c(Nc4ccccc4)ncnc3[nH]2)c1
< 10%: inhibition of growth at 10 µM (MCF7) | inhibition of growth at 10 µM (HT-29) | inhibition at 72 h, 10 µM [1] | inhibition of growth at 10 µM (KB) | inhibition of growth at 10 µM (PC-3)

COc1ncccc1C(=O)Nc1cccc(-c2nc3c(Nc4ccccc4)ncnc3[nH]2)c1
< 10%: inhibition of growth at 10 µM (MCF7) | inhibition of growth at 10 µM (HT-29) | inhibition at 72 h, 10 µM [1] | inhibition of growth at 10 µM (KB) | inhibition of growth at 10 µM (PC-3)

COc1ccccc1C(=O)Nc1cccc(-c2ncnc3[nH]cnc23)c1
< 10%: inhibition of growth at 10 µM (MCF7) | inhibition of growth at 10 µM (HT-29) | inhibition at 72 h, 10 µM [1] | inhibition of growth at 10 µM (KB) | inhibition of growth at 10 µM (PC-3)

Cc1cc(C(=O)Nc2ccc(Nc3ncnc4[nH]cnc34)c(F)c2)ccc1Br
< 10%: inhibition of growth at 10 µM (MCF7) | inhibition of growth at 10 µM (HT-29) | inhibition at 72 h, 10 µM [1] | inhibition of growth at 10 µM (KB) | inhibition of growth at 10 µM (PC-3)

COc1ncccc1C(=O)Nc1cccc(-c2ncnc3[nH]cnc23)c1
< 10%: inhibition of growth at 10 µM (MCF7) | inhibition of growth at 10 µM (HT-29) | inhibition at 72 h, 10 µM [1] | inhibition of growth at 10 µM (KB) | inhibition of growth at 10 µM (PC-3)

O=C(Nc1cccc(-c2ncnc3[nH]cnc23)c1)c1cccn(-c2ccc(F)cc2)c1=O
< 10%: inhibition of growth at 10 µM (MCF7) | inhibition of growth at 10 µM (HT-29) | inhibition at 72 h, 10 µM [1] | inhibition of growth at 10 µM (KB) | inhibition of growth at 10 µM (PC-3)

O=C(Nc1ccc(Nc2ncnc3[nH]cnc23)c(F)c1)c1cccn(-c2ccc(F)cc2)c1=O
< 10%: inhibition of growth at 10 µM (MCF7) | inhibition of growth at 10 µM (HT-29) | inhibition at 72 h, 10 µM [1] | inhibition of growth at 10 µM (KB) | inhibition of growth at 10 µM (PC-3)

O=C(Nc1ccc(Nc2ncnc3[nH]cnc23)c(F)c1)c1cccn(-c2ccc(C(F)(F)F)cc2)c1=O
< 10%: inhibition of growth at 10 µM (MCF7) | inhibition of growth at 10 µM (HT-29) | inhibition at 72 h, 10 µM [1] | inhibition of growth at 10 µM (KB) | inhibition of growth at 10 µM (PC-3)

O=C(Nc1ccc(Nc2ncnc3[nH]cnc23)c(F)c1)c1cccnc1F
< 10%: inhibition of growth at 10 µM (MCF7) | inhibition of growth at 10 µM (HT-29) | inhibition at 72 h, 10 µM [1] | inhibition of growth at 10 µM (KB) | inhibition of growth at 10 µM (PC-3)

Cc1cc(C(=O)Nc2cccc(-c3ncnc4[nH]cnc34)c2)ccc1Br
< 10%: inhibition of growth at 10 µM (MCF7) | inhibition of growth at 10 µM (HT-29) | inhibition at 72 h, 10 µM [1] | inhibition of growth at 10 µM (KB) | inhibition of growth at 10 µM (PC-3)

COc1ncccc1C(=O)Nc1cccc(-c2nc3c(Nc4cccc(C(F)(F)F)c4)ncnc3[nH]2)c1
< 10%: inhibition of growth at 10 µM (MCF7) | inhibition of growth at 10 µM (HT-29) | inhibition at 72 h, 10 µM [1] | inhibition of growth at 10 µM (KB) | inhibition of growth at 10 µM (PC-3)

O=C(Nc1cccc(-c2nc3c(Nc4ccccc4)ncnc3[nH]2)c1)c1ccccc1F
< 10%: inhibition of growth at 10 µM (MCF7) | inhibition of growth at 10 µM (HT-29) | inhibition at 72 h, 10 µM [1] | inhibition of growth at 10 µM (KB) | inhibition of growth at 10 µM (PC-3)

CCN(CC)CCNC(=O)c1c(C)[nH]c(/C=C2\C(=O)Nc3ccc(F)cc32)c1C [SUNITINIB]
< 10%: inhibition of growth at 10 µM (MCF7) | inhibition of growth at 10 µM (HT-29) | inhibition at 72 h, 10 µM [1] | inhibition of growth at 10 µM (KB) | inhibition of growth at 10 µM (PC-3)

COc1cc2c(Nc3ccc(Br)cc3F)ncnc2cc1OCC1CCN(C)CC1 [VANDETANIB]
< 10%: inhibition of growth at 10 µM (MCF7) | inhibition of growth at 10 µM (HT-29) | inhibition at 72 h, 10 µM [1] | inhibition of growth at 10 µM (KB) | inhibition of growth at 10 µM (PC-3)

COc1ccccc1C(=O)Nc1cccc(-c2nc3c(Nc4cccc(C(F)(F)F)c4)ncnc3[nH]2)c1
< 10%: inhibition of growth at 10 µM (MCF7) | inhibition of growth at 10 µM (HT-29) | inhibition at 72 h, 10 µM [1] | inhibition of growth at 10 µM (KB) | inhibition of growth at 10 µM (PC-3)

O=C(Nc1cccc(-c2ncnc3[nH]cnc23)c1)c1cccnc1F
< 10%: inhibition of growth at 10 µM (MCF7) | inhibition of growth at 10 µM (HT-29) | inhibition at 72 h, 10 µM [1] | inhibition of growth at 10 µM (KB) | inhibition of growth at 10 µM (PC-3)

O=C(Nc1ccc(Nc2ncnc3[nH]cnc23)c(F)c1)c1cccn(-c2cccc(C(F)(F)F)c2)c1=O
< 10%: inhibition of growth at 10 µM (MCF7) | inhibition of growth at 10 µM (HT-29) | inhibition at 72 h, 10 µM [1] | inhibition of growth at 10 µM (KB) | inhibition of growth at 10 µM (PC-3)

O=C(Nc1ccc(Nc2ncnc3[nH]cnc23)cc1)c1cccn(-c2cccc(F)c2)c1=O
< 10%: inhibition of growth at 10 µM (MCF7) | inhibition of growth at 10 µM (HT-29) | inhibition at 72 h, 10 µM [1] | inhibition of growth at 10 µM (KB) | inhibition of growth at 10 µM (PC-3)

COc1ncccc1C(=O)Nc1ccc(Nc2ncnc3[nH]cnc23)c(F)c1
< 10%: inhibition of growth at 10 µM (MCF7) | inhibition of growth at 10 µM (HT-29) | inhibition at 72 h, 10 µM [1] | inhibition of growth at 10 µM (KB) | inhibition of growth at 10 µM (PC-3)

COc1ccccc1C(=O)Nc1cccc(-c2nc3c(Nc4cccc(F)c4)ncnc3[nH]2)c1
< 10%: inhibition of growth at 10 µM (MCF7) | inhibition of growth at 10 µM (HT-29) | inhibition at 72 h, 10 µM [1] | inhibition of growth at 10 µM (KB) | inhibition of growth at 10 µM (PC-3)

COc1ncccc1C(=O)Nc1cccc(-c2nc3c(Nc4cccc(F)c4)ncnc3[nH]2)c1
< 10%: inhibition of growth at 10 µM (MCF7) | inhibition of growth at 10 µM (HT-29) | inhibition at 72 h, 10 µM [1] | inhibition of growth at 10 µM (KB) | inhibition of growth at 10 µM (PC-3)

O=C(Nc1ccc(Nc2ncnc3[nH]cnc23)cc1)c1cccnc1F
< 10%: inhibition of growth at 10 µM (MCF7) | inhibition of growth at 10 µM (HT-29) | inhibition at 72 h, 10 µM [1] | inhibition of growth at 10 µM (KB) | inhibition of growth at 10 µM (PC-3)

O=C(Nc1ccc(Oc2ncnc3[nH]cnc23)c(F)c1)c1ccccc1F
< 10%: inhibition of growth at 10 µM (MCF7) | inhibition of growth at 10 µM (HT-29) | inhibition at 72 h, 10 µM [1] | inhibition of growth at 10 µM (KB) | inhibition of growth at 10 µM (PC-3)
